Series [1] in a line: Cytotoxicity against human THP1 cells upto 50 uM treated 3 times per week for 14 days by MTT assay. In kind it is cell-based. The following applies: thp-1, 336 h. (In general: Tetrazolium dyes change colour on reduction, which living cells bring about.)
The test system of series [2] is Staphylococcus aureus. Nature of the series: Bactericidal activity against methicillin-resistant Staphylococcus aureus isolate 1a assessed as reduction in colony counts at 32 ug/ml after 20 hrs by pour plate method (reference value: 12.73 +/- 0.223 log10CFU/ml). In kind it is functional.
The test system of series [3] is Staphylococcus aureus. Nature of the series: Bactericidal activity against methicillin-resistant Staphylococcus aureus isolate 1a assessed as reduction in colony counts at 32 ug/ml after 8 hrs by pour plate method (reference value: 8.30 +/- 0.442 log10CFU/ml). In kind it is functional.
Series [4] concerns Staphylococcus aureus. Nature of the series: Bactericidal activity against methicillin-resistant Staphylococcus aureus isolate 1a assessed as reduction in colony counts at 32 ug/ml after 16 hrs by pour plate method (reference value: 12.50 +/- 0.291 log10CFU/ml). In kind it is functional.
The subject of series [5] is Staphylococcus aureus. Nature of the series: Bactericidal activity against methicillin-resistant Staphylococcus aureus isolate 1a assessed as reduction in colony counts at 32 ug/ml after 24 hrs by pour plate method (reference value: 12.64 +/- 0.224 log10CFU/ml). In kind it is functional.
The test system of series [6] is Staphylococcus aureus. Kind of series: Bactericidal activity against methicillin-resistant Staphylococcus aureus isolate 1a assessed as reduction in colony counts at 32 ug/ml after 4 hrs by pour plate method (reference value: 6.14 +/- 0.456 log10CFU/ml). In kind it is functional.
The subject of series [7] is Staphylococcus aureus. Nature of the series: Bactericidal activity against methicillin-resistant Staphylococcus aureus isolate 1a assessed as reduction in colony counts at 32 ug/ml after 12 hrs by pour plate method (reference value: 10.12 +/- 0.428 log10CFU/ml). In kind it is functional.
For series [8], the system named is Staphylococcus aureus. Nature of the series: Antimicrobial activity against methicillin-resistant Staphylococcus aureus isolate 6a after 24 hrs by agar plate dilution method. In kind it is functional. A digest of the protocol: (§1)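 Clinical MRSA isolates, from axilla/nasal swabs and identified by mannitol salt agar, Gram stain and coagulase test. […] Inoculum adjusted to McFarland 0.5 in water. Plates incubated 24 h at 37 °C and scored for growth spots. Dilution series quality-controlled with S. aureus NCTC 6571. Combination lines used a 1:1 mixture with oxacillin.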

Series [9] relates to Staphylococcus aureus. Nature of the series: Antimicrobial activity against methicillin-resistant Staphylococcus aureus isolate 4a after 24 hrs by agar plate dilution method. In kind it is functional. A digest of the protocol:
(§2)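 Clinical MRSA isolates from axilla/nasal swabs, identified by mannitol salt agar, Gram stain and coagulase test. Agar plate dilution with compound series 0.03–128 µg/mL. Inoculum suspended in water to McFarland 0.5. Incubation 24 h at 37 °C. MIC read as the lowest level without white growth spots. Dilution series quality-controlled with S. aureus NCTC 6571.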

Series [10] relates to Staphylococcus aureus. Kind of series: Antimicrobial activity against methicillin-resistant Staphylococcus aureus isolate 22a after 24 hrs by agar plate dilution method. In kind it is functional. A digest of the protocol:
as §2

Series [11] deals with Staphylococcus aureus. Nature of the series: Antimicrobial activity against methicillin-resistant Staphylococcus aureus isolate 14a after 24 hrs by agar plate dilution method. In kind it is functional. The essentials: as §2
The test system of series [12] is Staphylococcus aureus. Nature of the series: Antimicrobial activity against methicillin-resistant Staphylococcus aureus isolate 12a after 24 hrs by agar plate dilution method. In kind it is functional. A digest of the protocol: as §2
Series [13] has as its system Staphylococcus aureus. Nature of the series: Antimicrobial activity against methicillin-resistant Staphylococcus aureus isolate 18a after 24 hrs by agar plate dilution method. In kind it is functional. A digest of the protocol: as §2
The test system of series [14] is Staphylococcus aureus. Nature of the series: Antimicrobial activity against methicillin-resistant Staphylococcus aureus isolate 11a after 24 hrs by agar plate dilution method. In kind it is functional. The essentials:
as §2

Series [15] relates to Staphylococcus aureus. Kind of series: Antimicrobial activity against methicillin-resistant Staphylococcus aureus isolate 13a after 24 hrs by agar plate dilution method. In kind it is functional. The essentials: as §2
Series [16] has as its system Staphylococcus aureus. Nature of the series: Antimicrobial activity against methicillin-resistant Staphylococcus aureus isolate 3a after 24 hrs by agar plate dilution method. In kind it is functional. A digest of the protocol: as §2
Series [17] has as its system Staphylococcus aureus. Kind of series: Antimicrobial activity against methicillin-resistant Staphylococcus aureus isolate 17a after 24 hrs by agar plate dilution method. In kind it is functional. A digest of the protocol: as §2
For series [18], the system named is Staphylococcus aureus. Kind of series: Antimicrobial activity against methicillin-resistant Staphylococcus aureus isolate 15a after 24 hrs by agar plate dilution method. In kind it is functional. The essentials:
as §2

Series [19] has as its system Staphylococcus aureus. Nature of the series: Antimicrobial activity against methicillin-resistant Staphylococcus aureus isolate 5a after 24 hrs by agar plate dilution method. In kind it is functional. The essentials:
as §1

Series [20] relates to Staphylococcus aureus. Nature of the series: Antimicrobial activity against methicillin-resistant Staphylococcus aureus isolate 28a after 24 hrs by agar plate dilution method. In kind it is functional. A digest of the protocol: as §2
Series [21] relates to Staphylococcus aureus. Nature of the series: Antimicrobial activity against methicillin-resistant Staphylococcus aureus isolate 26a after 24 hrs by agar plate dilution method. In kind it is functional. A digest of the protocol: as §2
In series [22] the test system is Staphylococcus aureus. Nature of the series: Antimicrobial activity against methicillin-resistant Staphylococcus aureus isolate 30a after 24 hrs by agar plate dilution method. In kind it is functional. A digest of the protocol:
as §2

Series [23] has as its system Staphylococcus aureus. Kind of series: Antimicrobial activity against methicillin-resistant Staphylococcus aureus isolate 23a after 24 hrs by agar plate dilution method. In kind it is functional. The essentials: as §2
Series [24] relates to Staphylococcus aureus. Nature of the series: Antimicrobial activity against methicillin-resistant Staphylococcus aureus isolate 24a after 24 hrs by agar plate dilution method. In kind it is functional. A digest of the protocol:
as §2

Series [25] deals with Staphylococcus aureus. Nature of the series: Antimicrobial activity against methicillin-resistant Staphylococcus aureus isolate 16a after 24 hrs by agar plate dilution method. In kind it is functional. The essentials: as §2
The test system of series [26] is Staphylococcus aureus. Nature of the series: Antimicrobial activity against methicillin-resistant Staphylococcus aureus isolate 29a after 24 hrs by agar plate dilution method. In kind it is functional. A digest of the protocol:
as §2

The subject of series [27] is Staphylococcus aureus. Kind of series: Antimicrobial activity against methicillin-resistant Staphylococcus aureus isolate 25a after 24 hrs by agar plate dilution method. In kind it is functional. The essentials: as §2
Series [28] has as its system Staphylococcus aureus. Kind of series: Antimicrobial activity against methicillin-resistant Staphylococcus aureus isolate 10a after 24 hrs by agar plate dilution method. In kind it is functional. A digest of the protocol: as §2
The test system of series [29] is Staphylococcus aureus. Nature of the series: Antimicrobial activity against methicillin-resistant Staphylococcus aureus isolate 1a after 24 hrs by agar plate dilution method. In kind it is functional. The essentials:
as §2

The test system of series [30] is Staphylococcus aureus. Nature of the series: Antimicrobial activity against methicillin-resistant Staphylococcus aureus isolate 7a after 24 hrs by agar plate dilution method. In kind it is functional. The essentials:
as §1

The subject of series [31] is Staphylococcus aureus. Kind of series: Antimicrobial activity against methicillin-resistant Staphylococcus aureus isolate 19a after 24 hrs by agar plate dilution method. In kind it is functional. A digest of the protocol: as §2
The test system of series [32] is Staphylococcus aureus. Nature of the series: Antimicrobial activity against methicillin-resistant Staphylococcus aureus isolate 2a after 24 hrs by agar plate dilution method. In kind it is functional. The essentials:
as §2

The subject of series [33] is Staphylococcus aureus. Nature of the series: Antimicrobial activity against methicillin-resistant Staphylococcus aureus isolate 27a after 24 hrs by agar plate dilution method. In kind it is functional. The essentials:
as §2

The test system of series [34] is Staphylococcus aureus. Kind of series: Antimicrobial activity against methicillin-resistant Staphylococcus aureus isolate 8a after 24 hrs by agar plate dilution method. In kind it is functional. The essentials:
as §1

Series [35] concerns Staphylococcus aureus. Kind of series: Antimicrobial activity against methicillin-resistant Staphylococcus aureus isolate 21a after 24 hrs by agar plate dilution method. In kind it is functional. The essentials: as §2
Series [36] concerns Staphylococcus aureus. Kind of series: Antimicrobial activity against methicillin-resistant Staphylococcus aureus isolate 9a after 24 hrs by agar plate dilution method. In kind it is functional. The essentials: as §1
The subject of series [37] is Staphylococcus aureus. Kind of series: Antimicrobial activity against methicillin-resistant Staphylococcus aureus isolate 20a after 24 hrs by agar plate dilution method. In kind it is functional. The essentials:
as §2

Values after ≈ are worked out from the molar mass of the structure shown.

In the case of `Cc1ncc([N+](=O)[O-])n1CCn1cc(CNc2cccc(F)c2)nn1`, the Activity result in [1] is reported as “Non-toxic”.

With `COc1cc(NCc2cn(CCn3c([N+](=O)[O-])cnc3C)nn2)cc(OC)c1`, the Activity result in [1] is “Non-toxic”.

Consider `Cc1ncc([N+](=O)[O-])n1CCn1cc(CNc2cccc(Cl)c2Cl)nn1`, for which the Activity entry in series [1] is listed as “Non-toxic”.

Take `Cc1ncc([N+](=O)[O-])n1CCn1cc(CNCCc2ccccc2)nn1`: in [1], the Activity entry is “Non-toxic”.

Turning to `Cc1ccc(OCc2cn(CCn3c([N+](=O)[O-])cnc3C)nn2)cc1`, the Activity result in series [1] is “Non-toxic”.

As to `Cc1ncc([N+](=O)[O-])n1CCn1cc(COc2ccc([N+](=O)[O-])cc2)nn1`, the Activity result in [1] was “Non-toxic”.

For the compound `Cc1ncc([N+](=O)[O-])n1CCn1cc(COc2ccccc2)nn1`, in [1], the Activity result is “Non-toxic”.

As for `CCC(=O)OCc1cn(CCn2c([N+](=O)[O-])cnc2C)nn1`, the Activity entry in series [1] is “Non-toxic”.

Take `Cc1ncc([N+](=O)[O-])n1CCn1cc(COC2CCCCO2)nn1` (stereo not drawn): the Activity result in series [1] is “Non-toxic”.

Regarding `Cc1ncc([N+](=O)[O-])n1CCn1cc(COc2ccccc2Cl)nn1`, the Activity result in series [1] is on record as “Non-toxic”.

As to `Cc1ncc([N+](=O)[O-])n1CCn1cc(-c2ccccc2)nn1`, in series [1], the Activity result is given as “Non-toxic”.

As to `Cc1ncc([N+](=O)[O-])n1CCn1cc(COc2ccc(C=O)cc2)nn1`, the Activity result in series [1] is given as “Non-toxic”.

As for `Cc1ncc([N+](=O)[O-])n1CCn1cc(C2(O)CCCCC2)nn1`, the Activity result in series [1] is “Non-toxic”.

Regarding `Cc1ccccc1OCc1cn(CCn2c([N+](=O)[O-])cnc2C)nn1`, the Activity entry in series [1] is recorded as “Non-toxic”.

On to `Cc1ncc([N+](=O)[O-])n1CCn1cc(COc2ccccc2C=O)nn1`, for which the Activity result in [1] is “Non-toxic”.

On to `Cc1ncc([N+](=O)[O-])n1CCn1cc(CBr)nn1`, for which, in [1], the Activity entry is “Non-toxic”.

As to `Cc1ncc([N+](=O)[O-])n1CCO` [METRONIDAZOLE], the Activity is 8.14 log10CFU/ml in the series on Staphylococcus aureus [2]; 6.45 log10CFU/ml with Staphylococcus aureus [3]; 8.25 log10CFU/ml with Staphylococcus aureus [4]; 8.3 log10CFU/ml with Staphylococcus aureus [5]; 5.91 log10CFU/ml in the series on Staphylococcus aureus [6]; 8.01 log10CFU/ml with Staphylococcus aureus [7].

Usually MIC stands for the lowest concentration that inhibits growth of the organism. On to `Cc1onc(-c2ccccc2)c1C(=O)N[C@@H]1C(=O)N2[C@@H]1SC(C)(C)[C@@H]2C(=O)O` [OXACILLIN], for which the MIC is over 128 mg/L against Staphylococcus aureus [8]; over 128 mg/L against Staphylococcus aureus [9]; 32 mg/L (≈ 79.7 µM) with Staphylococcus aureus [10]; over 128 mg/L against Staphylococcus aureus [11]; over 128 mg/L with Staphylococcus aureus [12]; over 128 mg/L in the series with Staphylococcus aureus [13]. For the same compound, the MIC against Staphylococcus aureus [14], in the series on Staphylococcus aureus [15], against Staphylococcus aureus [16], with Staphylococcus aureus [17], with Staphylococcus aureus [18] and in the series on Staphylococcus aureus [19] was over 128 mg/L each time. Further, the MIC with Staphylococcus aureus [20] is 128 mg/L (≈ 319 µM); against Staphylococcus aureus [21] it was 32 mg/L (≈ 79.7 µM); in the series on Staphylococcus aureus [22], 64 mg/L (≈ 159 µM); against Staphylococcus aureus [23] it was 64 mg/L (≈ 159 µM); with Staphylococcus aureus [24] it was 16 mg/L (≈ 39.9 µM); in the series on Staphylococcus aureus [25] it was over 128 mg/L. The MIC was 32 mg/L (≈ 79.7 µM) against Staphylococcus aureus [26]; 64 mg/L (≈ 159 µM) in the series on Staphylococcus aureus [27]; over 128 mg/L in the series with Staphylococcus aureus [28]; over 128 mg/L in the series on Staphylococcus aureus [29]; over 128 mg/L in the series on Staphylococcus aureus [30]; over 128 mg/L in the series on Staphylococcus aureus [31]. Besides, the MIC is over 128 mg/L with Staphylococcus aureus [32]; 32 mg/L (≈ 79.7 µM) against Staphylococcus aureus [33]; over 128 mg/L with Staphylococcus aureus [34]; 64 mg/L (≈ 159 µM) in the series on Staphylococcus aureus [35]; over 128 mg/L against Staphylococcus aureus [36]; over 128 mg/L in the series on Staphylococcus aureus [37]. Also, the Activity was 11.95 log10CFU/ml with Staphylococcus aureus [2]; 7.62 log10CFU/ml in the series with Staphylococcus aureus [3]; 11.2 log10CFU/ml in the series with Staphylococcus aureus [4]; 12.34 log10CFU/ml with Staphylococcus aureus [5]; 6.05 log10CFU/ml in the series on Staphylococcus aureus [6]; 8.35 log10CFU/ml in the series with Staphylococcus aureus [7].
